To fix the notation:
B1: tRNA (parent)
chain: GUUCCGUUGGCGUAAUGGUAACGCGUCUCCCUCCUAAGGAGAAGACUGCGGGUUCGAGUCCCGUACGGAACG

Variants at the floor of the assay were thinned out.

From the RNAGym collection of RNA variant scans (doi:10.1126/science.aae0568) come the findings set out here.

In the data set the parent is B1. The experiment in a line: yeast fitness relative to wild type (ratio to wild type); higher = fitter; tRNA-Arg(CCU), competitive growth, 37 C, YPD. The gist of the method:
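Amplicons of the tRNA-Arg(CCU) gene were sequenced, 100-nucleotide paired-end, from the start population and from each end population of a pooled yeast competition. The competition, in six parallel replicates, lasted 24 hours in YPD at 37°C. Fitness relative to wild type was calculated from changes in genotype frequencies. Genotypes had to have ≥ 100 starting reads, and estimates < 0.5 were set to 0.5.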
As to GUUCUGUUGGCGUAAUGGUAACGCGUCUCCCUCCUAAGGAGAAGACUGCGCGUUCCAGUCCCGUACGGUACG [C5U G51C G56C A69U], the yeast fitness was no more than 0.5.
The value for GUUCUGUUGGCGUAAUGGUAACGCAUCUCCCUCCUAAGGAGAAGACUGCGGGUUCGAGUCCCGUACGGACCG [C5U G25A A70C] was 0.796.
As for GUUCUGUUGGCGUAAUGGUAACGCGUCUCCCUCCUAAGGAGAAGACUGCGCGUUCGCGUCCCGUACGGAACG [C5U G51C A57C], the yeast fitness is no more than 0.5.
As for GUUCUGUUGGCGUAAUGGUAACGCGUCUCCCUCCUAAGGAGAAGACUGCAGGUUCGAGUCCCGUACGGAACG [C5U G50A], the figure is 0.888.
Consider GUUCUGUUGGCGUAAUGGUAACGCGUCUCCCUCCUAACGAGAAGAUUGCGGGUUCGAGUUCCGUACGGAACG [C5U G38C C46U C60U], for which the yeast fitness was no more than 0.5.
With GUUCUGUUGGCGUAAUGGUAACGCAUCUCCCUCCUAAGGAGAAGACUGCGCGUUCCAGUCCCGUACGGUACG [C5U G25A G51C G56C A69U], the yeast fitness was no more than 0.5.
As for GUUCUGUUGGCGUAAUGGUAACGCGUCUCCCUCCUAAGGAGAAAACUGCGGGUUCGAGUCCCGUACGAAACG [C5U G44A G68A], the figure is 0.522; as for GUUCUGUUGGCGUAAUGGUAACGCGUCUCCCUCCUAACCGGAAAAGUGCGGAUUCGAGGCCCGUACGGAACG [C5U G38C G39C A40G G44A C46G G52A U59G], no more than 0.5; as for GUUCUGUUGGCGUAAUGGUAACGCGUCUCCCUCCUAAGGAGAAGACUUCGGGUUCGAGUCCCGUACGGACCG [C5U G48U A70C], 0.707.
GUUCUGUUGGCGUAAUGGUAACGCGUCUCCCUCCUAAGGAGAAGACUGCGAGUUCGUGUCCCGUACGGAACG [C5U G51A A57U]: the yeast fitness was no more than 0.5.
As for GUUCUGUUGGCGUAAUGGUAACGCGUCUCCCUCCUAAGGAGAACACUGCGGGUUCGAGUCCCGUACGGAACG [C5U G44C], the yeast fitness amounted to 1.01.
As for GUUCUGUUGGCGUAAUGGUAACGCGUCUCCCUCCUAAGGAGAAGACUGCCCGUUCCAGUCCCGUACGGUACG [C5U G50C G51C G56C A69U], the figure is no more than 0.5.
Regarding GUUCUGUUGGCGUAAUGGUAACGCCUCUCCCUCCUAAGGAGUAGACUGCGGGUUCGAGUCCGGUACGGAACG [C5U G25C A42U C62G], the yeast fitness was no more than 0.5.
Regarding GUUCUGUUGGCGUAAUGGUAACGCGUCUCCCUCCUAAGGAGAAGACUACAGGUUUGAGUCCCGUCCGGAACG [C5U G48A G50A C55U A65C], the yeast fitness was no more than 0.5.
Turning to GUUCUGUUGGCGUAAUGGUAACGCGUCUCCCUCCUAAGGAAAAGAACGCGGGUUCGAGUCCCGUACGGAACG [C5U G41A C46A U47C], the yeast fitness amounted to 0.568.
Regarding GUUCUGUUGGCGUAAUGGUAACGCGUCUCCCUCCUAAGGAGAAGACUCCGGGUUCGAGUCCCGUACGGAACG [C5U G48C], the yeast fitness is 0.853.
As for GUUCUGUUGGCGUAAUGGUAACGCGUCUCCCUCCUAAGGAGAACACUGUGGGUUCGAGUCCCGGACAGAACG [C5U G44C C49U U64G G67A], the figure is 0.51; as for GUUCUGUUGGCGUAAUGGUAACGCGUCUCCCUCCUAAGGAACAGACUGCCGGUUCGAGUCCCGUACGGAGCG [C5U G41A A42C G50C A70G], 0.535; as for GUUCUGUUGGCGUAAUGGUAACGCGUCUCCCUCCUAAAGAGAAGACUGCGGGUUCGAGUCCCGUACGGAACG [C5U G38A], 1.03.
For GUUCUGUUGGCGUAAUGGUAACGCGUCUCCCUCCUAAGGAGAAGACUGCGAGUUCGAGUCCCGUACGGAACG [C5U G51A], the yeast fitness worked out at 0.798.
As for GUUCUGUUGGCGUAAUGGUAACGCGUCUCCCUCCUAAAGAGGAGACUGCGGGUUCGAGUCCCGUACGGAACG [C5U G38A A42G], the yeast fitness came out at 0.605.
The value for GUUCUGUUGGCGUAAUGGUAACGCGUCUCCCUCCUAAGGAAAAGACUGCGGGUUCCAGUCCGGUACGCAACG [C5U G41A G56C C62G G68C] was no more than 0.5; that for GUUCUGUUGGCGUAAUGGUAACGCCUGUCCCUCCUAAGGAGAAGACUGCGGGUUCGAGUCCCGUACGGAACG [C5U G25C C27G] was no more than 0.5; that for GUUCUGUUGGCGUAAUGGUAACGCGUCUCCCUCCUAAGAAGAAGACUGCGUGUUCGACUCCCGUACGGAACG [C5U G39A G51U G58C] was no more than 0.5.
The value for GUUCUGUUGGCGUAAUGGUAACGCGUCUCCCUCCUAAGGAAAAGACUGCGGGUUCGAGUCCCGUACGGACCG [C5U G41A A70C] was 0.695.
As for GUUCUGUUGGCGUAAUGGUAACGCGUCUCCCUCCUAAGGAGAACACUGCGGGUUCGAGUCCCCUACGGAACG [C5U G44C G63C], the figure is 0.686; as for GUUCUGUUGGCGUAAUGGUAACGCGUCUCCCUCCUAACGAGCAGACUGCGGGUUCGAGUCCCAUACGGAACG [C5U G38C A42C G63A], no more than 0.5; as for GUUCUGUUGGCGUAAUGGUAACGCCUCUCCCUCCUAAGGAGAAGACUGAGGGUUCCAGUCCGGUACGGAACG [C5U G25C C49A G56C C62G], no more than 0.5.
Consider GUUCUGUUGGCGUAAUGGUAACGCGUCUCCCUCCUAAGCAGAAGACUGCGGGUUCGAGAGCCGUACGGAACG [C5U G39C U59A C60G], for which the yeast fitness was no more than 0.5.
The value for GUUCUGUUGGCGUAAUGGUAACGCGUCUCCCUCCUAAGGAAAAGACUGUGGGUUCGAGUCCCGUGUGGAACG [C5U G41A C49U A65G C66U] was no more than 0.5; that for GUUCUGUUGGCGUAAUGGUAACGCGUCUCCCUCCUAAGGAGAAGACUGCGCGUUCCAGUCCCGUACGGAACG [C5U G51C G56C] was no more than 0.5.
On to GUUCUGUUGGCGUAAUGGUAACGCGUCUCCCUCCUAAGAAGAAGACUGCGGGUUCGAGUCCCGUACGGCACG [C5U G39A A69C], for which the yeast fitness is 0.647.
Consider GUUCUGUUGGCGUAAUGGUAACGCCUCUCCCUCCUAAGGAGAAGACUGCGGGUUCGAGUCCCGUACGGAACG [C5U G25C], for which the yeast fitness was 0.997.
Turning to GUUCUGUUGGCGUAAUGGUAACGCGUCUCCCUCCUAAGGAGAACACCGCGGGUUCGAGUCCCGUACGGAACG [C5U G44C U47C], the yeast fitness was 0.807.
As for GUUCUGUUGGCGUAAUGGUAACGCGUCUCCCUCCUAAGGAGAAGACUGCGAGUUCGAGUCCCGUCCGGAACG [C5U G51A A65C], the figure is no more than 0.5; as for GUUCUGUUGGCGUAAUGGUAACGCGUCUCCCUCCUAAGAAGAAGACUGCGGGUUCGCGUCCCGUACGGAACG [C5U G39A A57C], 0.656.
The value for GUUCUGUUGGCGUAAUGGUAACGCGUCUCCCUCCUAAGGAGAACACUGCGGGUCCGAGUCCCGUACGGAACG [C5U G44C U54C] was 0.637.
As for GUUCUGUUGGCGUAAUGGUAACGCGUCUCCCUCCUAAGAAGAAGACUGCGGGUUUGAGUCCCGUACGGAACG [C5U G39A C55U], the figure is 0.614.
